ChEMBL document CHEMBL4834416, “The Discovery of Novel ACA Derivatives as Specific TRPM2 Inhibitors that Reduce Ischemic Injury Both In Vitro and In Vivo” (J Med Chem, 2021)
pIC50: −log10 of the molar value.

Key:
SH-SY5Y = assay: Cytotoxicity against human SH-SY5Y cells assessed as toxicity at 30 uM incubated for 24 hrs by CCK-8 assay; assay type: cell-based
Method in brief: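 SH-SY5Y cells were seeded at 2 × 10⁴ per well and grown 12 h at 37 °C. They were then treated with compound (1–30 μM) under normoxic, normal-glucose conditions for 24 h. CCK-8 (10%) was added for 2 h at 37 °C and OD450 read. Viability was taken relative to untreated control after blank subtraction, with three replicate wells.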

[1] = target: T1, Transient receptor potential cation channel subfamily M member 8 (Homo sapiens, UniProt Q7Z2W7); assay: Inhibition of human TRPM8 expressed in HEK293T cells assessed as blocked of menthol-activated current at 10 uM by whole cell patch clamp electrophysiology relative to control; assay type: cell-based
Method in brief: (§1)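 Whole-cell patch clamp was run at room temperature on HEK293T cells transiently cotransfected with human TRPM8 plus GFP, 24–48 h before recording. ECS was 145 NaCl, 5.6 KCl, 2 MgCl₂, 1.2 CaCl₂, 10 HEPES, pH 7.2. Current was activated with 1 mM menthol, and compound was perfused at least 60 s after it stabilized. Inhibition was calculated relative to stable agonist current minus residual current; n = 3–6.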

[2] = target: T1, Transient receptor potential cation channel subfamily M member 8; assay: Inhibition of human TRPM8 expressed in HEK293T cells assessed as blocked of menthol-activated current at 3 uM by whole cell patch clamp electrophysiology relative to control; assay type: cell-based; method in brief: as §1
Phospholipase A2 [3] = target: T2, Phospholipase A2 (Homo sapiens, UniProt P04054); assay: Inhibition of PLA2 (unknown origin) using soybean phosphatidylcholine as substrate at 10 uM preincubated for 30 mins followed incubated for 60 mins after substrate addition by microplate reader relative to control
Method in brief: (§2)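 PLA2 (4 μg/L in PBS) was preincubated 30 min at 37 °C with inhibitor in 125 mM Tris. Substrate was then added for 60 min: soybean phosphatidylcholine with Tris, CaCl₂, sodium deoxycholate and 0.5% Triton X-100. Liberated free fatty acids were quantified colorimetrically at OD550. Results are % inhibition versus enzyme without inhibitor, n = 3.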
Target sequence in this assay (P04054 23-148 limits assumed): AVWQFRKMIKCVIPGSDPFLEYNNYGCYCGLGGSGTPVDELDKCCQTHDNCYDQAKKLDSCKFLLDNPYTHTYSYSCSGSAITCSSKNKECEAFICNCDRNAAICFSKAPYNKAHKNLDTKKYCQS

Phospholipase A2 [4] = target: T2, Phospholipase A2; assay: Inhibition of PLA2 (unknown origin) using soybean phosphatidylcholine as substrate preincubated for 30 mins followed incubated for 60 mins after substrate addition by microplate reader relative to control; method in brief: as §2
Target sequence in this assay (P04054 whole entry): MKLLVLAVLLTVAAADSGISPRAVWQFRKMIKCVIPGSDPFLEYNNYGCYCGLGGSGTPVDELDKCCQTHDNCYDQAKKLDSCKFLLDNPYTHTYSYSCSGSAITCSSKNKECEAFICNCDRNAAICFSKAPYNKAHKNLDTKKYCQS

Phospholipase A2 [5] = target: T2, Phospholipase A2; assay: Inhibition of PLA2 (unknown origin) using soybean phosphatidylcholine as substrate at 3 uM preincubated for 30 mins followed incubated for 60 mins after substrate addition by microplate reader relative to control; method in brief: as §2
Target sequence in this assay (P04054 23-148 limits assumed): as the sequence (P04054 23-148 limits assumed) above

[6] = target: Transient receptor potential cation channel subfamily M member 2 (Homo sapiens, UniProt O94759); assay: Inhibition of human TRPM2 expressed in HEK293T cells assessed as suppression of H2O2-induced calcium flux at 1 uM measured after 30 mins by Fluo-3/AM assay; assay type: cell-based
Sequence of Transient receptor potential cation channel subfamily M member 2 (O94759 whole entry): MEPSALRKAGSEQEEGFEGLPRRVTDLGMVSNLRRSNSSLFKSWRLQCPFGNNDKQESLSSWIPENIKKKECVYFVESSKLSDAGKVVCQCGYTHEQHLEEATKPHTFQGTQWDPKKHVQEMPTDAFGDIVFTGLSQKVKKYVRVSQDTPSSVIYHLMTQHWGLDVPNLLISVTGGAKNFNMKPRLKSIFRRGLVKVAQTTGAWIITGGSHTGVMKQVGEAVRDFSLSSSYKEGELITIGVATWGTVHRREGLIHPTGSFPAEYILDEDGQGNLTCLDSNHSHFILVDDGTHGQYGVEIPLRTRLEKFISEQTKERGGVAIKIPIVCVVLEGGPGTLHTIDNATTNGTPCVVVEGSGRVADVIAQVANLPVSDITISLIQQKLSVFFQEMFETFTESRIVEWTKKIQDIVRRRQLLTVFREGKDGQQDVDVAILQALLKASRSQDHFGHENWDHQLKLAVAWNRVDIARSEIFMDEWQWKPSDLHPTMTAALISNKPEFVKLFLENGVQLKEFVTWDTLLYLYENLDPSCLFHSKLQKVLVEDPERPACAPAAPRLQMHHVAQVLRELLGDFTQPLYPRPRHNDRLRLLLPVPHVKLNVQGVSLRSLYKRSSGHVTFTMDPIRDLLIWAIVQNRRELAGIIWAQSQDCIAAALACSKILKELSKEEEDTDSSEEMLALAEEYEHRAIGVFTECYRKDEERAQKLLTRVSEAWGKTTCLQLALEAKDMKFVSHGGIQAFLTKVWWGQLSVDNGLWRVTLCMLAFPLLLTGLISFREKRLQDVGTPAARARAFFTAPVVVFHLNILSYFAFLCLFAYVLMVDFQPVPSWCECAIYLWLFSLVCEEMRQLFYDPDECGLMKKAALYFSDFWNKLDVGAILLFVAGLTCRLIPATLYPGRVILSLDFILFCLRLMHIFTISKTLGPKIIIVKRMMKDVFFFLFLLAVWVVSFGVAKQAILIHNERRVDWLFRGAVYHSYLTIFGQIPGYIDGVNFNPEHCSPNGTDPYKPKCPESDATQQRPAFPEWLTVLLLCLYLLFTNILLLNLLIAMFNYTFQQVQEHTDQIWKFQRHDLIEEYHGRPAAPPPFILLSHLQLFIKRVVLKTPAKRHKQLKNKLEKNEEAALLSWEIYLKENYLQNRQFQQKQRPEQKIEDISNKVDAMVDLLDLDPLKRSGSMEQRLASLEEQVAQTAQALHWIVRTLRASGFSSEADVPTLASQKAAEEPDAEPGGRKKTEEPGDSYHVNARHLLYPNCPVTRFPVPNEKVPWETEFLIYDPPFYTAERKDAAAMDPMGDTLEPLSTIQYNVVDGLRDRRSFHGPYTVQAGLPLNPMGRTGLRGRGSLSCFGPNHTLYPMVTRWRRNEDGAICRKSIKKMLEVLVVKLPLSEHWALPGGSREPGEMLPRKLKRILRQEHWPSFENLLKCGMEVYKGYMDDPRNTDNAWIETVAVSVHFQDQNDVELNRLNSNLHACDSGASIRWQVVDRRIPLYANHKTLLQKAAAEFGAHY

T1 sequence (Q7Z2W7 whole entry, looked up, the tested form may be a part): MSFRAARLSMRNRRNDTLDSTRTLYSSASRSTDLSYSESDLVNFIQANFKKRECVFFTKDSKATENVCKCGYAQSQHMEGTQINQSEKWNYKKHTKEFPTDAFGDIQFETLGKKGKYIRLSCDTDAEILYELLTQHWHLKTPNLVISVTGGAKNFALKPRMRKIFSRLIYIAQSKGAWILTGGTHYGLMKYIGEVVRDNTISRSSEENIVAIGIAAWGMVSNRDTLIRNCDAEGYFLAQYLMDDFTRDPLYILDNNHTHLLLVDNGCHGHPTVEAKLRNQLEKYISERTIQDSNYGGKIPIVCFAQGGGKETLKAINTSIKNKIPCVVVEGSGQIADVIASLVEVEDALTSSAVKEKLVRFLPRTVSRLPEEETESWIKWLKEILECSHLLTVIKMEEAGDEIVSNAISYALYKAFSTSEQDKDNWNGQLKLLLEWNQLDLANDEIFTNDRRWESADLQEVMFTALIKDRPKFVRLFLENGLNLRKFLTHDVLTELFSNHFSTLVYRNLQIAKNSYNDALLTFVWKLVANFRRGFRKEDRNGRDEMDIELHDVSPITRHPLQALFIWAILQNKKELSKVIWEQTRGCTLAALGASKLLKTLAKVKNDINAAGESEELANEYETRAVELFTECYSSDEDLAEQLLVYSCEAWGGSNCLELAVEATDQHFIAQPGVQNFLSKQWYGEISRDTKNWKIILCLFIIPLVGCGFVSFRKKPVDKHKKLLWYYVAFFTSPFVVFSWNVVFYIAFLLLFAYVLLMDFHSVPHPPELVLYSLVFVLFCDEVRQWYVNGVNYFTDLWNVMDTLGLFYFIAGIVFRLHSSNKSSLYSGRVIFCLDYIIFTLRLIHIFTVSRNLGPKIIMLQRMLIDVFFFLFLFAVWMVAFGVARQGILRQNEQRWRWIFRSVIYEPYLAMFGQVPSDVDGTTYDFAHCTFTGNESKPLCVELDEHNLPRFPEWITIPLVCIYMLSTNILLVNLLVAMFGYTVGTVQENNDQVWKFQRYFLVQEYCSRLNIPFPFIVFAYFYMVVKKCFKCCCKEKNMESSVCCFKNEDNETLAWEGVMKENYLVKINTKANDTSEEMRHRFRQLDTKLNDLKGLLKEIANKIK

inhibition [1]: 62.2%
inhibition [2]: 39.3%
inhibition (Phospholipase A2 [3]): 40.4%
pIC50 (Phospholipase A2 [4]): 4.66
inhibition (Phospholipase A2 [5]): 23.4%
inhibition [6]: > 45%
Structure (SMILES): CCCCCc1ccc(/C=C/C(=O)Nc2ccccc2C(=O)O)cc1
Activity (SH-SY5Y): < 10%
